Experimental data published in ChEMBL document CHEMBL3286316, “Cinnamic anilides as new mitochondrial permeability transition pore inhibitors endowed with ischemia-reperfusion injury protective effect in vivo” (J Med Chem, 2014).
Blank lines part the entries; values can stand above or below the compound they belong to. Activity calls are given as the source filed them. No cut-off for these calls is given here.

Legend:
Oryctolagus cuniculus [1] = assay: Cardioprotective effect in New Zealand rabbit ischemia/reperfusion-induced left anterior descending coronary artery ligation myocardial infarction model assessed as ratio of area at risk to infarct area at 10 mg/kg, iv administered as bolus dose 5 min prior to reperfusion (reference value: 57.3%); format: functional, Myocardium
Mus musculus [2] = species on record: Mus musculus; assay: Inhibition of calcium-induced mPTP opening in C57/bl6 mouse liver mitochondria assessed as increase in calcium retention capacity in presence of cyclosporine A by fluorimetry
Method in brief: (§1)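 Male C57/bl6 liver mitochondria (0.5 mg/mL) in KCl/MOPS buffer with glutamate/malate, pH 7.4, containing 1 μM Calcium Green 5N. Compound added just before the start. CaCl2 pulses added every minute at 25 °C; extramitochondrial fluorescence (ex 505/em 535 nm) followed until mPTP opening. Dose series 0.1–5.0 μM, or given in combination with CsA; mean of three experiments.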

Mus musculus [3] = species on record: Mus musculus; assay: Inhibition of calcium-induced mPTP opening in C57/bl6 mouse heart mitochondria assessed as increase in calcium retention capacity at 5 uM after 2 mins by fluorimetry (reference value: 80 uM)
Method in brief: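 Excised mouse hearts on a Langendorff apparatus, perfused 2 min with Krebs-type buffer, then 2 min with 5 μM compound in 0.1% DMSO or 0.1% DMSO alone. Hearts iced, mitochondria isolated, CRC measured with Calcium Green 5N and repeated CaCl2 pulses at 25 °C. Value is absolute calcium retained; n = 6 per group.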

[4] = Plasma concentration in New Zealand rabbit myocardial infarction model at 5 mg/kg, iv administered as bolus dose after 5 mins by LC/MS analysis; format: ADME, organism-based, Oryctolagus cuniculus; set-up: dose 5 mg/kg, route intravenous
Method in brief: (§2)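 Satellite rabbits (n = 5) given the same 5 mg/kg iv bolus. Jugular blood taken into K2EDTA predose and at 5, 15, 30, 60 and 240 min post reperfusion. Plasma precipitated with ACN/H3PO4 and analysed by UPLC-MS/MS, ESI(+), MRM mode. Eight-point calibration 2.5–1000 ng/mL, LLOQ 2.5 ng/mL. Half-life by noncompartmental analysis.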

[5] = molecular target: Voltage-gated inwardly rectifying potassium channel KCNH2 (Homo sapiens, UniProt Q12809); assay: Displacement of [3H]-astemizole from human hERG expressed in HEK293 cells at 30 uM by liquid scintillation counting; format: cell-based; conditions: hek293, 30 µM
Voltage-gated inwardly rectifying potassium channel KCNH2, sequence (Q12809 whole entry): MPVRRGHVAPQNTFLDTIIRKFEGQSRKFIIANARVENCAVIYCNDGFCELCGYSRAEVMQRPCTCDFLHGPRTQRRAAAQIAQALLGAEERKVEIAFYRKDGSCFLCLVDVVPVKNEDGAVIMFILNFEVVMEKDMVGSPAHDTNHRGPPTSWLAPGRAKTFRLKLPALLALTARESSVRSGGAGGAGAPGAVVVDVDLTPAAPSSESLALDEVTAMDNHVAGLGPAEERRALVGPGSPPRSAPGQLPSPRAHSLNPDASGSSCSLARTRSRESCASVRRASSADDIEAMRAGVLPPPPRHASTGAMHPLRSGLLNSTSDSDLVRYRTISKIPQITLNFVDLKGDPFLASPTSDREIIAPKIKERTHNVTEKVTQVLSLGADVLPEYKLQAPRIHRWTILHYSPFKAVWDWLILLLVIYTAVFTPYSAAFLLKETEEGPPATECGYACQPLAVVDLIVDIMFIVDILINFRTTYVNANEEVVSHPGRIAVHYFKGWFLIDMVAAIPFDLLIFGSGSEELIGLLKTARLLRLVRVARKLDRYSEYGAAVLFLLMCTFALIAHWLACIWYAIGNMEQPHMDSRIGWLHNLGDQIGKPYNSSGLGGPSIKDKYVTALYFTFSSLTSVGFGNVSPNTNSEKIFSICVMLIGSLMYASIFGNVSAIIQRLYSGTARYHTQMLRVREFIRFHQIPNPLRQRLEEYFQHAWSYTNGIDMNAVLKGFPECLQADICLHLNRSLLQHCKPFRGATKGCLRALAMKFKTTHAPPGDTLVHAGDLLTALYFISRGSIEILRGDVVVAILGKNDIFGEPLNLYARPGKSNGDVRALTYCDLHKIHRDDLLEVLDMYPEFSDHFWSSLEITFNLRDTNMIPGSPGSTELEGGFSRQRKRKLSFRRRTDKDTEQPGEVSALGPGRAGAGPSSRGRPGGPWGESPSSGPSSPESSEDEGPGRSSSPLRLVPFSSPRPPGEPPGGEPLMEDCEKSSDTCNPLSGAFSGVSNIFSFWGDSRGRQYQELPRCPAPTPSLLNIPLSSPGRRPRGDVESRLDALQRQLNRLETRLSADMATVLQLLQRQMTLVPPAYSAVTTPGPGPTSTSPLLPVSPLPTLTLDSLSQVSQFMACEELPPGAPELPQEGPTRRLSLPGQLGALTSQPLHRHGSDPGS

[6] = Plasma concentration in New Zealand rabbit myocardial infarction model at 5 mg/kg, iv administered as bolus dose after 240 mins by LC/MS analysis; format: ADME, organism-based, Oryctolagus cuniculus; set-up: dose 5 mg/kg, route intravenous; method in brief: as §2
Mus musculus [7] = species on record: Mus musculus; assay: Inhibition of calcium-induced mPTP opening in C57/bl6 mouse liver mitochondria assessed as increase in calcium retention capacity at 0.1 to 5 uM by fluorimetry; method in brief: as §1
Mus musculus [8] = assay: Increase in calcium retention capacity in C57/bl6 mouse heart mitochondria at 15 mg/kg, iv measured after 5 mins by fluorimetry (reference value: 69.8 uM); format: functional
Method in brief: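 Mice dosed 15 mg/kg iv in the tail vein. Hearts taken 5 min later and mitochondria isolated in sucrose/Tris/EGTA/0.1% BSA buffer. CRC measured with Calcium Green 5N under CaCl2 pulses added every minute at 25 °C until mPTP opening. Value is absolute calcium retained; vehicle DMSO, n = 16 vehicle, n = 6 treated.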

Rattus norvegicus [9] = assay: Toxicity in WI(Glx/BRL/Han)IGS rat assessed as systolic blood pressure at 30 mg/kg, iv; format: organism-based, Artery; set-up: dose 30 mg/kg, route intravenous; conditions: in vivo
Method in brief: (§3)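 Conscious female rats implanted with telemetry, given a single iv dose up to 30 mg/kg. Heart rate, systolic, diastolic and mean blood pressure, and body temperature recorded from at least 1 h before to about 24 h after dosing.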

[10] = Half life in New Zealand rabbit myocardial infarction model plasma at 5 mg/kg, iv administered as bolus dose by LC/MS analysis; format: ADME, organism-based, Oryctolagus cuniculus; set-up: dose 5 mg/kg, route intravenous; method in brief: as §2
Oryctolagus cuniculus [11] = assay: Cardioprotective effect in New Zealand rabbit ischemia/reperfusion-induced left anterior descending coronary artery ligation myocardial infarction model assessed as ratio of area at risk to infarct area at 5 mg/kg, iv administered as bolus dose 5 min prior to reperfusion (reference value: 57.3%); format: functional, Myocardium
Rattus norvegicus [12] = assay: Toxicity in WI(Glx/BRL/Han)IGS rat assessed as body temperature at 30 mg/kg, iv; format: organism-based; set-up: dose 30 mg/kg, route intravenous; conditions: in vivo; method in brief: as §3
Rattus norvegicus [13] = assay: Toxicity in WI(Glx/BRL/Han)IGS rat assessed as diastolic blood pressure at 30 mg/kg, iv; format: organism-based, Artery; set-up: dose 30 mg/kg, route intravenous; conditions: in vivo; method in brief: as §3
Rattus norvegicus [14] = assay: Toxicity in WI(Glx/BRL/Han)IGS rat assessed as heart rate at 30 mg/kg, iv; format: organism-based; set-up: dose 30 mg/kg, route intravenous; conditions: in vivo; method in brief: as §3
Mus musculus [15] = species on record: Mus musculus; assay: Inhibition of diamide-induced mPTP opening in C57/bl6 mouse liver mitochondria assessed as reduction in mitochondrial swelling at 1 uM by spectrophotometry
Method in brief: (§4)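 Male C57/bl6 liver mitochondria at 0.5 mg/mL final in KCl/MOPS/phosphate buffer with glutamate/malate, pH 7.4; compound at 1 μM added before the mitochondria. Swelling followed as the fall in A540, read every 9 s for 10 min. Inducers: CaCl2 150 μM, FCCP 50 nM, menadione 100 μM, diamide 300 μM.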

Mus musculus [16] = species on record: Mus musculus; assay: Inhibition of menadione-induced mPTP opening in C57/bl6 mouse liver mitochondria assessed as reduction in mitochondrial swelling at 1 uM by spectrophotometry; method in brief: as §4
[17] = molecular target: Sodium-dependent noradrenaline transporter (Homo sapiens) (UniProt P23975); assay: Displacement of antagonist radioligand from human NET at 10 uM
Sodium-dependent noradrenaline transporter (Homo sapiens), sequence (P23975 whole entry): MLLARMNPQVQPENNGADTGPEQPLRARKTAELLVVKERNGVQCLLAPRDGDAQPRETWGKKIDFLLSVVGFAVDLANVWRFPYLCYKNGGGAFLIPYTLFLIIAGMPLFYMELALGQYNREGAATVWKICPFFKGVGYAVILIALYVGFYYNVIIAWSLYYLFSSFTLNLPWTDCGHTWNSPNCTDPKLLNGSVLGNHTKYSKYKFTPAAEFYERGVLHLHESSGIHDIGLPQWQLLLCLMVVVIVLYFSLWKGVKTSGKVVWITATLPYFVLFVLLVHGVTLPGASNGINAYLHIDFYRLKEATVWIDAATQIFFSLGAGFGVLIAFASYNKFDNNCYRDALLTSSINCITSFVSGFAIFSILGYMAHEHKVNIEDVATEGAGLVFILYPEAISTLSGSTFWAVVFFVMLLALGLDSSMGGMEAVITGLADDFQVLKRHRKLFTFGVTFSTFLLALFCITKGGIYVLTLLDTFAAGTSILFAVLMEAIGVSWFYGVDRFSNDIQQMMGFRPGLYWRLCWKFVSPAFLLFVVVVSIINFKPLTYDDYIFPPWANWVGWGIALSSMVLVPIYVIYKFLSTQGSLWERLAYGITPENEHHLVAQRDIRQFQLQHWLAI
Method in brief: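 Single 10 μM concentration tested in a receptor/enzyme diversity panel, read as displacement of a target-specific radioligand.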

Mus musculus [18] = species on record: Mus musculus; assay: Inhibition of Cacl2-induced mPTP opening in C57/bl6 mouse liver mitochondria assessed as reduction in mitochondrial swelling at 1 uM by spectrophotometry; method in brief: as §4
Mus musculus [19] = species on record: Mus musculus; assay: Inhibition of FCCP-induced mPTP opening in C57/bl6 mouse liver mitochondria assessed as reduction in mitochondrial swelling at 1 uM by spectrophotometry; method in brief: as §4

SMILES: C/C=C/C[C@@H](C)[C@@H](O)[C@H]1C(=O)N[C@@H](CC)C(=O)N(C)CC(=O)N(C)[C@@H](CC(C)C)C(=O)N[C@@H](C(C)C)C(=O)N(C)[C@@H](CC(C)C)C(=O)N[C@@H](C)C(=O)N[C@H](C)C(=O)N(C)[C@@H](CC(C)C)C(=O)N(C)[C@@H](CC(C)C)C(=O)N(C)[C@@H](C(C)C)C(=O)N1C [CYCLOSPORINE]
- Activity (Oryctolagus cuniculus [1]): 32.6%

- inhibition (Mus musculus [2]): Active
- INH (Mus musculus [3]): 125 µM
- concentration at 5 min [4]: 4800 nM
- concentration at 4 h [6]: 20 nM
- inhibition (Mus musculus [7]): Dose-dependent effect
- half-life [10]: 30 min
SMILES: O=C(/C=C/c1ccc(F)c(O)c1)Nc1cccc2ccccc12
- Activity [5]: Not Active
- Activity (Mus musculus [8]): 108.4 µM
- Activity (Rattus norvegicus [9]): Non-toxic
- Activity (Oryctolagus cuniculus [11]): 30.9%
- Activity (Rattus norvegicus [12]): Non-toxic
- Activity (Rattus norvegicus [13]): Non-toxic
- Activity (Rattus norvegicus [14]): Non-toxic

- inhibition (Mus musculus [15]): Active
- inhibition (Mus musculus [16]): Active
- inhibition [17]: > 50%
- inhibition (Mus musculus [18]): Active
- inhibition (Mus musculus [19]): Active
SMILES: COc1ccc(/C=C/C(=O)Nc2cccc(Cl)c2)cc1O
